From ChEMBL document CHEMBL2046312, “Synthesis and biological activity of potent HIV-1 protease inhibitors based on Phe-Pro dihydroxyethylene isosteres” (J Med Chem, 2012)

Assays:
Protease [1] = molecular target: T1, Protease (Human immunodeficiency virus 1, UniProt Q9YQ12); assay: Inhibition of Human immunodeficiency virus 1 protease using Abz-Thr-Ile-Nle-Phe(p-NO2)-Gln-Arg-NH2 as substrate by fluorescence analysis
Outline: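 Recombinant wild-type HIV-1 PR with fluorogenic substrate Abz-NF*-6, run at pH 5.5. […] 1.2 nM PR needed to detect activity. Active enzyme concentration set by titration with ritonavir and nelfinavir. The IC50 measurability limit is one-half of the active enzyme concentration.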

[2] = tested on: Human immunodeficiency virus 1; assay: Antiviral activity against Human immunodeficiency virus 1 3B infected in human MT2 cells assessed as inhibition of reverse transcriptase activity at 10 nM after 72 to 96 hrs by MTT assay relative to untreated control; type: functional; design: scale not given: the % may be the effect or the level left
[3] = tested on: Human immunodeficiency virus 1; assay: Antiviral activity against Human immunodeficiency virus 1 3B infected in human MT2 cells assessed as survival of virus infected cells at 10 nM after 72 to 96 hrs by MTT assay; type: functional
Outline: (§1)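 HIV-1 IIIB from supernatants of chronically infected H9/HTLV IIIB cells; stock characterized by p24, RT activity and infectivity (2 × 10⁶ infectious virions/mL). MT-2 cells in RPMI 1640 + 10% FCS, infected at MOI 0,1 and incubated with inhibitor for 72−96 h. Microtiter infection assay, MTT uptake read at 540 nm, expressed as % survival of virus-infected cells.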

[4] = (§2) Cytotoxicity against human MT2 cells assessed as maximum non-toxic concentration after 72 hrs by MTT assay; type: cell-based; details: MT2 cells, read-out: MNCC
Outline: (§3)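 MT-2 cells grown in RPMI 1640 with 10% fetal calf serum and exposed to inhibitor for 72 or 96 h. MTT uptake read-out. CC50 is derived from % cell survival. MNC is the highest concentration that alters neither monolayer morphology nor survival rate. Six to eight parallels per experiment, each experiment run in triplicate.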

MT2 [5] = assay: as §2; type: cell-based; details: mt2, 72 h; outline: as §3
[6] = tested on: Human immunodeficiency virus 1; assay: Antiviral activity against Human immunodeficiency virus 1 3B infected in human MT2 cells assessed as inhibition of reverse transcriptase activity at 5 nM after 72 to 96 hrs by MTT assay relative to untreated control; type: functional; design: scale not given: the % may be the effect or the level left
[7] = Ratio of CC50 for human MT2 cells after 96 hrs to CC50 for human MT2 cells after 72 hrs; type: cell-based
MT2 [8] = assay: Ratio of MNC for human MT2 cells after 96 hrs to MNC for human MT2 cells after 72 hrs; type: ADME, cell-based
[9] = (§4) Cytotoxicity against human MT2 cells assessed as maximum non-toxic concentration after 96 hrs by MTT assay; type: cell-based; details: MT2 cells, read-out: MNCC; outline: as §3
MT2 [10] = assay: as §4; type: cell-based; details: mt2, 96 h; outline: as §3
[11] = (§5) Cytotoxicity against human MT2 cells after 96 hrs by MTT assay; type: cell-based; details: MT2 cells; outline: as §3
MT2 [12] = assay: as §5; type: cell-based; details: mt2, 96 h; outline: as §3
[13] = (§6) Cytotoxicity against human MT2 cells after 72 hrs by MTT assay; type: cell-based; details: MT2 cells; outline: as §3
MT2 [14] = assay: as §6; type: cell-based; details: mt2, 72 h; outline: as §3
Protease [15] = molecular target: T1, Protease; assay: Inhibition of HIV1 3B protease activity in human H9 cells using Abz-Thr-Ile-Nle-Phe(p-NO2)-Gln-Arg-NH2 as substrate after 40 mins by spectrophotometric analysis; type: cell-based
[16] = tested on: Human immunodeficiency virus 1; assay: Antiviral activity against Human immunodeficiency virus 1 3B infected in human MT2 cells assessed as survival of virus infected cells at 5 nM after 72 to 96 hrs by MTT assay; type: functional; outline: as §1
[17] = tested on: Human immunodeficiency virus 1; assay: Antiviral activity against Human immunodeficiency virus 1 3B infected in human MT2 cells assessed as survival of virus infected cells at 0.0001 nM after 72 to 96 hrs by MTT assay; type: functional; outline: as §1
[18] = tested on: Human immunodeficiency virus 1; assay: Antiviral activity against Human immunodeficiency virus 1 3B infected in human MT2 cells assessed as inhibition of reverse transcriptase activity at 0.001 nM after 72 to 96 hrs by MTT assay relative to untreated control; type: functional; design: scale not given: the % may be the effect or the level left
[19] = tested on: Human immunodeficiency virus 1; assay: Antiviral activity against Human immunodeficiency virus 1 3B infected in human MT2 cells assessed as inhibition of reverse transcriptase activity at 0.00001 nM after 72 to 96 hrs by MTT assay relative to untreated control; type: functional; design: scale not given: the % may be the effect or the level left
[20] = tested on: Human immunodeficiency virus 1; assay: Antiviral activity against Human immunodeficiency virus 1 3B infected in human MT2 cells assessed as inhibition of reverse transcriptase activity at 0.000001 nM after 72 to 96 hrs by MTT assay relative to untreated control; type: functional; design: scale not given: the % may be the effect or the level left
[21] = tested on: Human immunodeficiency virus 1; assay: Antiviral activity against Human immunodeficiency virus 1 3B infected in human MT2 cells assessed as survival of virus infected cells at 0.001 nM after 72 to 96 hrs by MTT assay; type: functional; outline: as §1
[22] = tested on: Human immunodeficiency virus 1; assay: Antiviral activity against Human immunodeficiency virus 1 3B infected in human MT2 cells assessed as inhibition of reverse transcriptase activity at 0.0001 nM after 72 to 96 hrs by MTT assay relative to untreated control; type: functional; design: scale not given: the % may be the effect or the level left
[23] = tested on: Human immunodeficiency virus 1; assay: Antiviral activity against Human immunodeficiency virus 1 3B infected in human MT2 cells assessed as survival of virus infected cells at 0.00001 nM after 72 to 96 hrs by MTT assay; type: functional; outline: as §1
[24] = tested on: Human immunodeficiency virus 1; assay: Antiviral activity against Human immunodeficiency virus 1 3B infected in human MT2 cells assessed as survival of virus infected cells at 0.1 nM after 72 to 96 hrs by MTT assay; type: functional; outline: as §1
[25] = tested on: Human immunodeficiency virus 1; assay: Antiviral activity against Human immunodeficiency virus 1 3B infected in human MT2 cells assessed as survival of virus infected cells at 0.000001 nM after 72 to 96 hrs by MTT assay; type: functional; outline: as §1
[26] = tested on: Human immunodeficiency virus 1; assay: Antiviral activity against Human immunodeficiency virus 1 3B infected in human MT2 cells assessed as inhibition of reverse transcriptase activity at 0.0000001 nM after 72 to 96 hrs by MTT assay relative to untreated control; type: functional; design: scale not given: the % may be the effect or the level left
[27] = tested on: Human immunodeficiency virus 1; assay: Antiviral activity against Human immunodeficiency virus 1 3B infected in human MT2 cells assessed as survival of virus infected cells at 0.0000001 nM after 72 to 96 hrs by MTT assay; type: functional; outline: as §1
[28] = tested on: Human immunodeficiency virus 1; assay: Antiviral activity against Human immunodeficiency virus 1 3B infected in human MT2 cells assessed as inhibition of reverse transcriptase activity at 0.1 nM after 72 to 96 hrs by MTT assay relative to untreated control; type: functional; design: scale not given: the % may be the effect or the level left

T1 sequence (Q9YQ12 whole entry): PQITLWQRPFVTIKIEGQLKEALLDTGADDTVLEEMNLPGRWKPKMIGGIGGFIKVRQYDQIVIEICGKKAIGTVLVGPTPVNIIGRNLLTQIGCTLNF

Compound: Cc1cccc(C)c1OCC(=O)N[C@@H](Cc1ccccc1)[C@H](O)[C@@H](O)[C@H](Cc1ccccc1)NC(=O)COc1c(C)cccc1C
- IC50 (Protease [1]): 0.028 µM

Compound: Cc1cccc(C)c1OCC(=O)N1CCC[C@H]1[C@H](O)[C@@H](O)[C@@H]1CCCN1C(=O)COc1c(C)cccc1C
- IC50 (Protease [1]): 290 µM

Compound: CC(=O)N[C@@H](Cc1c[nH]c2ccccc12)C(=O)N[C@H](C(=O)N[C@@H](Cc1ccccc1)[C@H](O)[C@@H](O)[C@@H]1CCCCN1C(=O)[C@@H](NC(=O)[C@H](Cc1c[nH]c2ccccc12)NC(C)=O)C(C)C)C(C)C
- IC50 (Protease [1]): 0.0018 µM

Compound: Cc1cccc(C)c1OCC(=O)N[C@@H](Cc1ccccc1)[C@H](O)[C@@H](O)[C@@H]1CCCCN1C(=O)COc1c(C)cccc1C
- IC50 (Protease [1]): 0.175 µM

Compound: CC(=O)N[C@@H](Cc1c[nH]c2ccccc12)C(=O)N[C@H](C(=O)N1CCC[C@H]1[C@H](O)[C@@H](O)[C@H](Cc1ccccc1)NC(=O)COc1c(C)cccc1C)C(C)C
- IC50 (Protease [1]): 0.075 µM

Compound: CC[C@H](C)[C@H](NC(=O)[C@@H](NC(C)=O)C(C)C)C(=O)N1CCC[C@H]1[C@H](O)[C@@H](O)[C@H](Cc1ccccc1)NC(=O)[C@H](CC(N)=O)NC(=O)[C@H](CC(C)C)NC(=O)[C@H](CO)NC(C)=O
- IC50 (Protease [1]): 0.0006 µM

Compound: Cc1cccc(C)c1OCC(=O)N[C@@H](Cc1ccccc1)[C@@H](O)[C@H](O)[C@H]1CCCN1C(=O)COc1c(C)cccc1C
- IC50 (Protease [1]): 3.3 µM

Compound: Cc1cccc(C)c1OCC(=O)N[C@@H](Cc1ccccc1)[C@H](O)[C@@H](O)[C@@H]1CCCN1C(=O)COc1ccccc1
- IC50 (Protease [1]): 0.085 µM

Compound: CC(=O)c1ccc(OCC(=O)N[C@@H](Cc2ccccc2)[C@H](O)[C@@H](O)[C@@H]2CCCN2C(=O)COc2ccc(C(C)=O)cc2)cc1
- IC50 (Protease [1]): 116 µM

Compound: CC(=O)N[C@@H](Cc1c[nH]c2ccccc12)C(=O)N[C@H](C(=O)N[C@@H](Cc1ccccc1)[C@H](O)[C@@H](O)[C@H](Cc1ccccc1)NC(=O)[C@@H](NC(=O)[C@H](Cc1c[nH]c2ccccc12)NC(C)=O)C(C)C)C(C)C
- IC50 (Protease [1]): 0.006 µM

Compound: O=C(COc1ccccc1)N[C@@H](Cc1ccccc1)[C@H](O)[C@@H](O)[C@@H]1CCCN1C(=O)COc1ccccc1
- IC50 (Protease [1]): 0.614 µM

Compound: CC(=O)N[C@@H](Cc1c[nH]c2ccccc12)C(=O)N[C@H](C(=O)N[C@@H](Cc1ccccc1)[C@H](O)[C@@H](O)[C@@H]1CCCN1C(=O)[C@@H](NC(=O)[C@H](Cc1c[nH]c2ccccc12)NC(C)=O)C(C)C)C(C)C
- Activity [2]: 24%
- survival at 0.01 µM [3]: > 90%
- MNTC at 72 h [4]: 10 nM
- Activity (MT2 [5]): Dose-dependent effect
- Activity [6]: 50%
- selectivity ratio [7]: 5000
- Ratio (MT2 [8]): 33
- MNTC at 96 h [9]: 0.3 nM
- Activity (MT2 [10]): Dose-dependent effect
- CC50 at 96 h [11]: 0.5 µM
- Activity (MT2 [12]): Dose-dependent effect
- IC50 (Protease [1]): < 0.0006 µM
- CC50 at 72 h [13]: 2500 µM
- Activity (MT2 [14]): Dose-dependent effect
- IC50 (Protease [15]): 5 nM
- survival at 0.005 µM [16]: > 90%

Compound: Cc1cccc(C)c1OCC(=O)N[C@@H](Cc1ccccc1)[C@H](O)[C@@H](O)[C@@H]1CCCN1C(=O)COc1c(C)cccc1C
- MNTC at 72 h [4]: 0.1 nM
- Activity (MT2 [5]): Dose-dependent effect
- survival at 100 fM [17]: 87%
- Activity [18]: 25%
- Activity [19]: 29%
- Activity [20]: 28%
- MNTC at 96 h [9]: 0.1 nM
- Activity (MT2 [10]): Dose-dependent effect
- survival at 1 pM [21]: 80%
- CC50 at 96 h [11]: 1000 µM
- Activity (MT2 [12]): Dose-dependent effect
- Activity [22]: 26%
- IC50 (Protease [1]): 0.0096 µM
- survival at 10 fM [23]: 90%
- survival at 0.0001 µM [24]: 78%
- CC50 at 72 h [13]: 300 µM
- Activity (MT2 [14]): Dose-dependent effect
- IC50 (Protease [15]): 0.0015 nM
- survival at 1 fM [25]: > 90%
- Activity [26]: 26%
- survival at 1e-10 µM [27]: > 90%
- Activity [28]: 24%

Compound: CC[C@H](NC(=O)COc1ccccc1C)[C@H](O)[C@@H](O)[C@@H]1CCCN1C(=O)COc1ccccc1C
- IC50 (Protease [1]): 0.655 µM
